GSTO1 counter – GSTO1 inhibition, counter-screen for RBBP9 inhibitors | inhibition, % at 5.96 µM | P78417 | 300,000 compounds, 1.1% hits | recombinant GSTO1, activity-based probe fluorescence polarization;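 active = inhibition above the campaign mean inhibition plus 3 SD, cut at about 35% in these data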;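 also: 0% = GSTO1-1 with DMSO and 100% = wells lacking GSTO1-1 enzyme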
PAD4 FP inh – inhibitors of human PAD4; recombinant PAD4, RCA probe fluorescence polarization; inhibition, % at 6.36 µM; 330,000 compounds, 0.41% hits;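 active = percent inhibition above a cutoff equal to the mean of all tested compounds plus 3 SD, cut at about 15% in these data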;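 also: 0% = PAD4 with RCA probe and DMSO and 100% = probe without PAD4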
PP5 primary – inhibitors of human protein phosphatase 5 (PP5); P53041; purified PP5c, OMFP substrate fluorescence; inhibition, % at 6.7 µM; 320,000 compounds, 0.18% hits; AID 1987;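 active = inhibition above the campaign's mean inhibition across all tested compounds plus 3 SD, cut at about 9.5% in these data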;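 also: 0% = DMSO only and 100% = 100 µM cantharidin control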
UCH37 inh – inhibitors of human deubiquitinating enzyme UCH37 | 330,000 compounds, 0.33% hits | AID 588478 | inhibition, % (no concentration beside the values) | purified proteasome/UCH37, Ub-AMC cleavage fluorescence;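 active = mean inhibition over replicate wells above about 20%, limit read from the data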;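 also: 0% = compound-free wells with enzyme and 100% = wells lacking proteasome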
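Signal – fluorescence, ex 355 nm, em 460 nm · System – Proteasome-bound UCH37 · Input – 0.15 nM proteasome as dispensed · Timing – 30 min preincubation with enzyme, 25 min cleavage at room temperature · Read-out basis – percent inhibition of cleavage signal versus uninhibited and no-proteasome wells · Medium – Tris-HCl pH 7.4 with ATP-MgCl2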
CTSL1 counter – cathepsin L1 inhibition, PFM18AAP counter-screen; recombinant F. hepatica cathepsin L1, Z-Leu-Arg-MCA fluorescence; inhibition, % at 5.96 µM; AID 1906; 300,000 compounds, 0.49% hits;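 active = inhibition above the mean of all tested compounds plus 3 SD, set per screening campaign, cut at about 17% in these data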;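 also: 0% = plate median of test compound wells and 100% = 1 µM Z-Phe-Ala-diazomethylketone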
Apaf1 inhib – inhibitors of human Apaf-1 apoptosome | reconstituted apoptosome caspase-3 activity, DEVD-Rh110 fluorescence | inhibition, % at 20 µM | 330,000 compounds, 0.71% hits; active = inhibition of at least 40% at 20 µM;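 also: plate controls were DMSO wells for no effect and DEVD-CHO caspase inhibitor wells for full effect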
Target sequence (O14727 whole entry, looked up): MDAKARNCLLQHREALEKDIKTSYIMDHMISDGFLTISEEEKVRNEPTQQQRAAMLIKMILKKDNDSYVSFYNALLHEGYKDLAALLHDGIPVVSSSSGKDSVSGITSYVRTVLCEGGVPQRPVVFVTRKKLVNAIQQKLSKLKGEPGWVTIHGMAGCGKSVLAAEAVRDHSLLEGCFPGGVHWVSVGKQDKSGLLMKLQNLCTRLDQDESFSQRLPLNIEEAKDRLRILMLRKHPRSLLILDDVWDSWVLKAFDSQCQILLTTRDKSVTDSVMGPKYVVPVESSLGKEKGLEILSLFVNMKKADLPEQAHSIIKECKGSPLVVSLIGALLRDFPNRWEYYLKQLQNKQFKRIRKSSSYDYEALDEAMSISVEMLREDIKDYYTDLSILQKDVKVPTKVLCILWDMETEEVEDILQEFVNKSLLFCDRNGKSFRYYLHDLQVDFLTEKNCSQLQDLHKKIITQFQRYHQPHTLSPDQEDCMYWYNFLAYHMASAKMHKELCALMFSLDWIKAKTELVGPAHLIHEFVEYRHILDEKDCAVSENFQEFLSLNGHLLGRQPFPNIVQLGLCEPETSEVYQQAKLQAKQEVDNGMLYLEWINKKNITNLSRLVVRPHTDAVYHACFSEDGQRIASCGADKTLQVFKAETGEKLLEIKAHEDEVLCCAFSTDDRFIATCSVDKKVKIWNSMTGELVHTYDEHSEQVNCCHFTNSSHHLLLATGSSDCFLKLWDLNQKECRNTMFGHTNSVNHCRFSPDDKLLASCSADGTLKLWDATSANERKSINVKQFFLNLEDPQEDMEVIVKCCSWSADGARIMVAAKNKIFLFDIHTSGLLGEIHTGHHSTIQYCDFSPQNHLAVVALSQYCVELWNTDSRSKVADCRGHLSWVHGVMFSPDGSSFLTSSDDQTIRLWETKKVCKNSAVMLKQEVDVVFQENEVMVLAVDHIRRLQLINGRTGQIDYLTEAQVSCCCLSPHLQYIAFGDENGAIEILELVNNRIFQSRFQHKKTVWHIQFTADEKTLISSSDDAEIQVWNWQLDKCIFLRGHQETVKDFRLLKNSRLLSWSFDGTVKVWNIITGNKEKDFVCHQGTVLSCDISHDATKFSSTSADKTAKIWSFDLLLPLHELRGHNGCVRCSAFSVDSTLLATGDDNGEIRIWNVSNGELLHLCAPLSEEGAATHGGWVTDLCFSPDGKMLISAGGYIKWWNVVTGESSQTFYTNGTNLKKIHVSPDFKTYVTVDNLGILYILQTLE
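Material: biochemical Apaf-1 apoptosome reconstitution. Medium: Hepes buffer, pH 7.5. Also added: cytochrome c activation, bis-DEVD rhodamine 110 substrate. Timing: 30 min compound preincubation, 50 min activation, room temperature. Measured by: rhodamine 110 fluorescence at Ex 480/Em 540 nm.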
PP5 inh confirm – PP5 (human) inhibition, confirmation; shares compounds with PP5 primary; Purified PP5, fluorogenic phosphatase substrate, fluorescence; inhibition, % at 6.7 µM; 460 compounds, 22% hits; AID 2331; in the data active = inhibition above about 9.5%
PP1 inh counter – counter-screen for PP5 inhibitors: human PP1 phosphatase inhibition; shares compounds with PP5 primary; PP1 enzyme, fluorescent phosphatase substrate; inhibition, % at 6.7 µM; 460 compounds, 4% hits; in the data active = inhibition above about 16%
PAD4 confirm – PAD4 (human) inhibition, confirmed | inhibition, % at 6.36 µM | shares compounds with PAD4 FP inh | 1,200 compounds, 28% hits | recombinant PAD4, RCA probe fluorescence polarization;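 active = mean inhibition across replicates above the hit cutoff set by the earlier primary screen, cut at about 15% in these data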;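 also: inhibitors block active-site labeling by the probe so polarization falls; 0% = PAD4 with probe and DMSO and 100% = probe without PAD4 enzyme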
* marks the source's active call; other numbers are inactive results; / = no result shown. Shown are actives, neighbours in structure and some others; about 2% of the full set was active somewhere.

SMILES | GSTO1 counter | PAD4 FP inh | PP5 primary | UCH37 inh | CTSL1 counter | Apaf1 inhib | PP5 inh confirm | PP1 inh counter | others
Nc1nnc(SCc2ccc(F)cc2Cl)s1 | 5 | -1 | 13* | 4 | -1 | -6 | -6 | -3
O=C(/C=C/c1ccccc1)NCC(=O)NN=Cc1cccs1 | / | / | / | 3 | / | / | / | /
Oc1ccccc1N=Nc1ccccc1O | / | / | / | 7 | / | / | / | /
Cc1nc2c(ncn2-c2ccccc2)c(=O)n1NC(=O)CN1CCCCC1 | -3 | -4 | 13* | 5 | 5 | -4 | -5 | -4
COC(=O)NN=C(C)c1ccco1 | / | / | / | 2 | / | / | / | /
CCN(CC)c1ccc2c(c1)oc(=O)c1c(Cl)cc(=O)oc12 | 25 | 26* | 1 | -60 | 2 | 0 | / | / | PAD4 confirm=19*
Cc1cccc(C=NNC(=O)c2ccc(NC(=O)c3cccc(Cl)c3)cc2)n1 | / | / | / | -27 | / | / | / | /
CC(C)C[C@H](NC(=O)c1nc[nH]c1C(=O)N[C@@H](CCCCNC(=O)OC(C)(C)C)C(=O)OC(C)(C)C)C(=O)OC(C)(C)C | -6 | 10 | 14* | 1 | 9 | 33 | 9 | 11
CCCCCNC(=O)CC1Nc2c3ccccc3nc(=S)n2C1=O (configuration not stated) | 0 | 1 | 9.9* | 3 | -3 | 6 | -5 | -4
CCC(CO)Oc1cc(NCc2ccccc2)c2ncn(C(C)C)c2c1 (configuration not stated) | / | -10 | / | 7 | / | 33 | / | /
CCSc1nnc([C@H](Cc2ccccc2)NC(=O)OC(C)(C)C)o1 | 2 | -2 | -3 | 2 | 1 | -5 | / | /
CCCCC1OC23CCCCC2C(C#N)(C#N)C1(C#N)C(=N)O3 (configuration not stated) | 7 | 25* | 5 | -11 | 0 | 3 | / | / | PAD4 confirm=17*
O=C(COc1ccc2ccc(=O)oc2c1)Nc1ccc(CCO)cc1 | 0 | -4 | -1 | 3 | 0 | -3 | / | /
CCCCC1=NN(C(=O)c2ccncc2)C(O)(C(F)(F)F)C1 (configuration not stated) | 2 | -4 | 4 | 2 | 1 | -1 | / | /
Cc1ccc(NC(=S)Nc2nc(CC(=O)Nc3ccccc3)cs2)cc1 | -8 | -3 | 10* | 0 | 1 | 0 | -6 | 2
Nc1ccc(Oc2ccc3nc(-c4ccccc4)c(-c4ccccc4)nc3c2)cc1 | -2 | 5 | 3 | 5 | 5 | 21 | / | /
O=C(COc1ccc(Cl)cc1)NCCSCc1ccccc1Cl | 4 | 0 | 1 | 2 | -2 | 11 | / | /
COCCOC(=O)c1c(C)oc2ccc(OC(=O)c3cccs3)cc12 | 14 | -2 | 10* | 6 | -1 | 18 | -3 | -3
CC(C)C[C@H](NC(=O)c1[nH]cnc1C(=O)N[C@@H](C)C(=O)OC(C)(C)C)C(=O)OC(C)(C)C | 8 | 9 | 11* | 2 | 6 | 29 | 7 | 8
CCOc1ccc(N=C/C=C/c2ccccc2)c(O)c1 | 54* | 26* | 9.9* | 6 | -4 | 24 | 1 | 0 | PAD4 confirm=-2
CC(=NNC(=O)CCCC(=O)O)c1c(-c2ccccc2)c2cc(Cl)ccc2[nH]c1=O | / | / | / | 2 | / | / | / | /
Cc1ccc(NC(=O)C2C3C=CC(O3)C2C(=O)O)c(C)c1 (configuration not stated) | 1 | -1 | 18* | / | -4 | 4 | 0 | 12
CSc1nc(C)cc(OCC(=O)NN=Cc2ccccc2O)n1 | / | / | / | -19 | / | / | / | /
O=C(NN=Cc1cccnc1)C(O)(c1ccccc1)c1ccccc1 | / | / | / | 2 | / | / | / | /
O=C(NC1CCCCC1)N1CCC(n2c(=O)[nH]c3ccccc32)CC1 | 1 | 4 | 19* | 2 | -3 | -2 | -2 | -1

High-throughput results from PubChem.
